pKi: −log10 of the molar value. Activity calls are given as the source filed them. The calls are words filed in the database; no cut-off is given here.
What was measured:
[1] = tested on: Enterococcus faecium; test: Antimicrobial activity against Enterococcus faecium D344R after 18 hrs by macrodilution method
[2] = tested on: Enterococcus faecium; test: Inhibition of purified Enterococcus faecium D359 His-tagged Aslfm assessed as residual activity preincubated at 250 uM for 2 mins prior to reaction initiation measured after 10 mins by UV/VIS spectrophotometry
How it was run: (§1)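 His-tagged Aslfm in 100 mM Tris-HCl pH 8.0, 50 mM MgCl2, 2 mM phosphoenolpyruvate, 0.16 mM NADH, 1 mM ATP, 1 mM D-Asp, 0.005% Triton X-114, with pyruvate kinase and lactate dehydrogenase. Compound in DMSO was preincubated 2 min at 37 °C, and the reaction was started with 0.3 mM UM5K. A340 was followed for 10 min. Duplicates; residual activity is relative to DMSO controls.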

[3] = tested on: Enterococcus faecium; test: Inhibition of purified Enterococcus faecium D359 His-tagged Aslfm assessed as residual activity preincubated at 100 uM for 2 mins prior to reaction initiation measured after 10 mins by UV/VIS spectrophotometry
How it was run: as §1

[4] = tested on: Enterococcus faecium; test: Antimicrobial activity against Enterococcus faecium E1679 after 18 hrs by broth microdilution method; format: functional; conditions: E1679, 18 h
[5] = tested on: Enterococcus faecium; test: Antimicrobial activity against Enterococcus faecium E1636 after 18 hrs by broth microdilution method; format: functional; conditions: E1636, 18 h
[6] = tested on: Enterococcus faecium; test: Competitive inhibition of purified Enterococcus faecium D359 His-tagged Aslfm preincubated for 2 mins prior to reaction initiation measured after 10 mins by time course assay
How it was run: (§2)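 Coupled pyruvate kinase–lactate dehydrogenase assay at 37 °C monitored at 340 nm. Starting conditions: 100 µM ATP, 1 mM D-Asp, 300 µM UDP-MurNAc-pentapeptide, 2 mM phosphoenolpyruvate, 105 µM NADH, enzyme 0.75 or 1 µM, up to six inhibitor concentrations. Progress curves over 10–15 min were fitted to a […] mechanism, with enzyme constants fixed and inhibitor constants fitted. Ki was also measured at ATP 50 and 100 µM.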

[7] = tested on: Enterococcus faecalis; test: Antimicrobial activity against Enterococcus faecalis ATCC 29212 after 18 hrs by broth microdilution method; format: functional; conditions: ATCC 29212, 18 h
[8] = Inhibition of purified Enterococcus faecium D359 His-tagged Aslfm preincubated for 2 mins prior to reaction initiation measured after 10 mins by UV/VIS spectrophotometry
How it was run: as §1

[9] = tested on: Enterococcus faecium; test: Antimicrobial activity against Enterococcus faecium D344R at 160 ug after 18 hrs by disk diffusion method
[10] = tested on: Enterococcus faecium; test: Binding affinity to purified Enterococcus faecium D359 His-tagged Aslfm by isothermal titration calorimetry method
How it was run: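 The ligand (50 µM in buffer with 5% DMSO) was titrated into ~1 µM enzyme (5% DMSO) at 37 °C, 300 rpm, with 5–8 min intervals, to a final ratio of ~12:1. Data were corrected for ligand-into-buffer heats and fitted to a single-binding-site model.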

[11] = Binding affinity to purified Enterococcus faecium D359 His-tagged Aslfm by kinetic study; conditions: in the assay text read “isothermal titration calorimetry” for “kinetic study”
[12] = tested on: Enterococcus faecium; test: Competitive inhibition of purified Enterococcus faecium D359 His-tagged Aslfm preincubated at 0.75 uM for 2 mins prior to reaction initiation measured after 10 mins by time course assay
How it was run: as §2

[13] = tested on: Enterococcus faecium; test: Competitive inhibition of purified Enterococcus faecium D359 His-tagged Aslfm preincubated at 1 uM for 2 mins prior to reaction initiation measured after 10 mins by time course assay
How it was run: as §2

[14] = tested on: Enterococcus faecium; test: Inhibition of purified Enterococcus faecium D359 His-tagged Aslfm assessed as residual activity preincubated at 50 uM for 2 mins prior to reaction initiation measured after 10 mins by UV/VIS spectrophotometry
How it was run: as §1

For `Nc1ncc(C(=O)N(Cc2ccccn2)Cc2ccccn2)o1`, the MIC [1] was greater than 200 µg/mL and the Activity [2] was 74%.

With `Cc1ccc(F)c(CNc2nc(N)nc3[nH]ncc23)c1F` the Activity [3] was 79%.

Molecule `CCCCN(Cc1ccccc1)C(=O)c1cnc(N)o1` has an MIC [1] greater than 200 µg/mL and an Activity [2] of 75%.

Work on `OC(c1ccccc1)(c1ccccc1)c1c[nH]cn1` yielded an Activity [3] of 100%.

Molecule `Nc1nc(NCc2c(F)cccc2F)c2cn[nH]c2n1` has an Activity [3] of 88%.

`Nc1nc(NCc2cccc(Cl)c2Cl)c2cn[nH]c2n1` showed an Activity [3] of 86%.

With `Nc1ncc(C(=O)NCc2ccc3[nH]ccc3c2)o1` the MIC [1] was greater than 200 µg/mL and the Activity [2] was 79%.

Work on `Nc1nc(SCc2ccc(Cl)cc2Cl)c2nc[nH]c2n1` yielded an Activity [3] of 71%, an MIC [4] greater than 64 µg/mL and an MIC [5] greater than 64 µg/mL. The inhibition [6] was “Active”, the MIC [7] was greater than 64 µg/mL and the pKi [8] was 4.46.

In the case of `CC1(C)S[C@@H]2[C@H](NC(=O)[C@H](N)c3ccccc3)C(=O)N2[C@H]1C(=O)O`, the “growth inhibition (GI)” value [9] was “inactive”.

In the case of `Nc1ncc(C(=O)Nc2nc3ccccc3[nH]2)o1`, the MIC [1] was greater than 200 µg/mL and the Activity [2] was 90%.

Work on `Cc1nc(N)sc1C(=O)N(Cc1ccccc1)Cc1ccccc1` yielded an MIC [1] greater than 200 µg/mL and an Activity [2] of 82%.

`Nc1ncc(-c2nnnn2-c2ccccc2)c(-c2ccccc2)n1` showed an Activity [3] of 92%.

For `Nc1nonc1-c1nc2ccccc2n1CC(=O)Nc1ccccc1`, the Activity [3] was 89%.

Work on `c1ccc(CN(Cc2ccccc2)c2ncnc3[nH]cnc23)cc1` yielded an Activity [3] of 83%.

Molecule `Nc1ncc(C(=O)N(Cc2ccccc2)Cc2ccccc2)s1` has an MIC [1] greater than 200 µg/mL and an Activity [2] of 80%.

`CCN(Cc1ccncc1)C(=O)c1cnc(N)o1` showed an MIC [1] greater than 200 µg/mL and an Activity [2] of 98%.

In the case of `Nc1nc(NCc2cccnc2Cl)c2cn[nH]c2n1`, the Activity [3] was 87%.

In the case of `Nc1nc(NCc2c(F)cccc2Cl)c2cn[nH]c2n1`, the Activity [3] was 84%.

For `Nc1nc(NCc2ccc(F)cc2F)c2cn[nH]c2n1`, the Activity [3] was 93%.

Molecule `Nc1nc(NCc2ccc3c(c2)OCO3)c2nc[nH]c2n1` has an Activity [3] of 84%.

`Nc1nnc(P(=O)(c2ccccc2)c2ccccc2)s1` gave an Activity [3] of 95%.

`Nc1ncc(C(=O)N(Cc2ccccc2)Cc2ccccc2)o1` gave a Kb [10] of 2 ×10⁵ /M, an MIC [4] greater than 64 µg/mL and an MIC [5] greater than 64 µg/mL. For the same molecule, the MIC [1] was greater than 200 µg/mL, the pKi [11] was 5.30 and the Activity [2] was 43%. The inhibition [12] was “Active”, the MIC [7] was greater than 64 µg/mL and the pKi [8] was 4.36.

Molecule `Nc1nc(NCc2ccc(Cl)s2)c2cn[nH]c2n1` has an Activity [3] of 74%.

Molecule `Nc1nc(NCc2ccc(Cl)cc2Cl)c2cn[nH]c2n1` has an Activity [3] of 69%, an MIC [4] greater than 64 µg/mL and an MIC [5] greater than 64 µg/mL. The inhibition [6] was “Active”, the MIC [7] was greater than 64 µg/mL and the pKi [8] was 4.66.

Molecule `Nc1nc(SCc2c(Cl)cccc2Cl)c2nc[nH]c2n1` has an Activity [3] of 47%, a Kb [10] of 2 ×10⁵ /M and an MIC [4] greater than 64 µg/mL. For the same molecule, the MIC [5] was greater than 64 µg/mL, the pKi [11] was 5.30 and the inhibition [13] was “Active”. It also gave an MIC [7] greater than 64 µg/mL and a pKi [8] of 5.49.

Molecule `CCCCN(CCCC)C(=O)c1cnc(N)o1` has an MIC [1] greater than 200 µg/mL and an Activity [2] of 94%.

`CS(=O)(=O)Nc1nc(CC(=O)N(Cc2cccs2)Cc2cccs2)cs1` showed an Activity [3] of 91%.

Molecule `Nc1nc(NCc2ccc(Cl)cc2Cl)c2nc[nH]c2n1` has an Activity [3] of 85%.

`O=C(c1cnc(O)cn1)N(Cc1cccs1)CC1CCCO1` (stereo unspecified) gave an Activity [3] of 93%.

`Nc1nc(NCc2ccc(Cl)c(Cl)c2)c2nc[nH]c2n1` gave an Activity [3] of 83%.

`CN(C(=O)Cn1c(-c2nonc2N)nc2ccccc21)c1ccccc1` showed an Activity [3] of 116%.

`Cc1ccc(-n2nnnc2-c2cn[nH]c2-c2cccc(C)c2)cc1` gave an Activity [3] of 92%.

Molecule `COc1ccc(CNc2nc(N)nc3[nH]cnc23)c(OC)c1` has an Activity [3] of 89%.

Molecule `O=C(c1ccc(O)nc1)N(Cc1ccco1)Cc1cccs1` has an Activity [3] of 93%.

For `Clc1ccc(CN(Cc2ccccc2)c2ncnc3[nH]cnc23)cc1`, the Activity [14] was 110%.

In the case of `Clc1cccc(Cl)c1CN(Cc1ccccc1)c1ncnc2[nH]cnc12`, the Activity [14] was 94%.

Work on `Nc1ncc(C(=O)N(Cc2cc(Br)cc(Br)c2)Cc2ccc3[nH]ccc3c2)o1` yielded an Activity [3] of 44%, an MIC [4] greater than 64 µg/mL and an MIC [5] greater than 64 µg/mL. The MIC [1] was greater than 200 µg/mL, the inhibition [6] was “Active” and the MIC [7] was greater than 64 µg/mL. For the same molecule, the pKi [8] was 5.54.

From ChEMBL document CHEMBL2417449, “Discovery of the first inhibitors of bacterial enzyme D-aspartate ligase from Enterococcus faecium (Aslfm)” (Eur J Med Chem, 2013)
